Experiments:
[1] = Metabolic stability in human liver microsomes assessed as parent compound remaining in presence of NADPH by LC-MS/MS method; type: ADME
Summary of the method: (§1)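 Compound incubated with liver microsomes (human or mouse) plus NADPH at 37 °C. Loss of parent was followed by LC-MS-MS and reported as percent. Stability bands: low <40%, medium 40–60%, high >60%.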

[2] = Metabolic stability in mouse liver microsomes assessed as parent compound remaining in presence of NADPH by LC-MS/MS method; type: ADME; summary of the method: as §1
[3] = Apparent permeability across human Caco2 cells after 2 hrs by LC-MS method; type: ADME, cell-based; conditions: Caco-2
Summary of the method: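 Caco-2 monolayers checked for integrity, then dosed alongside high- and low-permeability controls. Apical and basal samples taken at 2 h. Four transport conditions: A-B at pH 6.5/7.4 (0% or 0.5% BSA apical, 5% BSA basal), and A-B and B-A at pH 7.4/7.4 (0.5% BSA both sides). Compound quantified by LC/MS. Rapid transport defined as Papp >20 nm/s.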

[4] = Intrinsic clearance in human hepatocytes assessed per 10^6 cells at 5 uM; type: ADME, cell-based, Hepatocyte
[5] = biological target: T1, Muscarinic acetylcholine receptor M2 (Homo sapiens) (UniProt P08172); test: Displacement of [3H]AF-DX384 from recombinant human muscarinic M2 receptor expressed in CHO cells at 10 uM after 60 mins by scintillation counting method relative to control; type: cell-based
T1 sequence (whole entry): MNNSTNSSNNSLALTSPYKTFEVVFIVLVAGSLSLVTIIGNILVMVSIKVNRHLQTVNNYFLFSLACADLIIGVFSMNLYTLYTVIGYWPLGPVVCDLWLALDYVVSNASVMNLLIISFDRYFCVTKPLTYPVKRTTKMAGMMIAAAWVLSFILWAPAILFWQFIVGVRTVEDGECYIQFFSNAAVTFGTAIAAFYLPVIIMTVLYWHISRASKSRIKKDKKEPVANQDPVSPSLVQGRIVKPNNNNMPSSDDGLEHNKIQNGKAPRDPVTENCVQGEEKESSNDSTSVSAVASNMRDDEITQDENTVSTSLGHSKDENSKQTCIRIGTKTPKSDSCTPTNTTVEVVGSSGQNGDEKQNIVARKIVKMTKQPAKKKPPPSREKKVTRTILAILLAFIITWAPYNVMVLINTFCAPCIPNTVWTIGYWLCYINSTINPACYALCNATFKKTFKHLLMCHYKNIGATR

[6] = biological target: T2, C-X-C chemokine receptor type 3 (Homo sapiens) (UniProt P49682); test: Displacement of [125I]-CXCL10 from human recombinant CXCR3 transfected in Flp-In-CHO cell membranes at 10 uM after 60 mins by gamma counting method relative to control
T2 sequence (whole entry): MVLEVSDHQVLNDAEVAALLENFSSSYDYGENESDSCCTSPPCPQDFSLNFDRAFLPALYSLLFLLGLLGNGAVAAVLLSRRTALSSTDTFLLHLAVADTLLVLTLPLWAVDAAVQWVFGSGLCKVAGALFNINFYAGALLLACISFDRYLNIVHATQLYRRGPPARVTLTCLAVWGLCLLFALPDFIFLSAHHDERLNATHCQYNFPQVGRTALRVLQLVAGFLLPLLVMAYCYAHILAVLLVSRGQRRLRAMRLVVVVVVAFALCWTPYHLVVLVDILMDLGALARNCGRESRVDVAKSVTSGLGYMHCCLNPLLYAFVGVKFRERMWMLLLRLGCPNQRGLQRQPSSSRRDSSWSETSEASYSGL

[7] = Absolute oral bioavailability in Balb/c mouse at 10 mg/kg; type: ADME, organism-based; conditions: in vivo
Summary of the method: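 Male Balb/c mice dosed once orally at 10 mg/kg and once intravenously at 3 mg/kg. Either 4 animals per route were profiled individually, or sparse sampling used 24 mice with 3 per time point for mean profiles. Absolute oral bioavailability was derived from the two routes.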

[8] = biological target: Mu-type opioid receptor (Homo sapiens) (UniProt P35372); test: Displacement of [3H]DAMGO from recombinant human mu opioid receptor expressed in HEK293 cells at 10 uM after 60 mins by scintillation counting method relative to control; type: cell-based
Mu-type opioid receptor (Homo sapiens), sequence (P35372 whole entry): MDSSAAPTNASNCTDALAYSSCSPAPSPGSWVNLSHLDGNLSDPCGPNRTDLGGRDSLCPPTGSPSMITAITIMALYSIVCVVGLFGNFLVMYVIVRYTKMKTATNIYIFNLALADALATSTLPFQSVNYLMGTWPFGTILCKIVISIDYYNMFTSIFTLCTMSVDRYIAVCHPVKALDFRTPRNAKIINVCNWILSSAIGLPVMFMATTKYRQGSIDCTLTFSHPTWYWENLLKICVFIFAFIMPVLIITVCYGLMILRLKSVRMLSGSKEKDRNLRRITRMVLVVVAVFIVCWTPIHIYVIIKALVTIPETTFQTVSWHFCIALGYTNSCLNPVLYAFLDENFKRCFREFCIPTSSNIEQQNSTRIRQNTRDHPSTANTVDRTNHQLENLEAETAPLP

[9] = biological target: T3, C-X-C chemokine receptor type 3 (Homo sapiens, UniProt P49682); test: Displacement of [125I]-CXCL10 from human recombinant CXCR3 transfected in Flp-In-CHO cell membranes after 60 mins by gamma counting method
T3 sequence (P49682 whole entry): T2 sequence (whole entry)

[10] = biological target: T4, Alpha-1A adrenergic receptor (Homo sapiens) (UniProt P35348); test: Displacement of [3H]prazosin from recombinant human alpha 1A adrenergic receptor expressed in CHO cells at 10 uM after 60 mins by scintillation counting method relative to control; type: cell-based
T4 sequence (whole entry): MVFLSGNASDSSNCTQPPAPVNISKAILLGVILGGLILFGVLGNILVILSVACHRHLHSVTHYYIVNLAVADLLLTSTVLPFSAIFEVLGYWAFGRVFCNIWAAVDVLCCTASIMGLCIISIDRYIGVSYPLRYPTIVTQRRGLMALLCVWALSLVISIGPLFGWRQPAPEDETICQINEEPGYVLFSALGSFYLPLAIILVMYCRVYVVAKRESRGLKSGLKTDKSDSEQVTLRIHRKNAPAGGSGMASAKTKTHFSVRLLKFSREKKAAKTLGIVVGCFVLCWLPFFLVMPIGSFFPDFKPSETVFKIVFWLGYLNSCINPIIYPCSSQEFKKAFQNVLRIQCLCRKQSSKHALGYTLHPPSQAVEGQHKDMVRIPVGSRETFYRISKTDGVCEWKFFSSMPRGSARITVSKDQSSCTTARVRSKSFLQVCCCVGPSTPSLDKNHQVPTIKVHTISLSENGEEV

Structure (SMILES)	Stability [1] [%]	Stability [2] [%]	Papp at 2 h [3] [×10⁻⁶ cm/s]	CLH [4] [mL/h]	inhibition [5] [%]	inhibition [6] [%]	bioavailability [7] [%]	inhibition [8] [%]	IC50 [9] [nM]	inhibition [10] [%]
CCc1cc(CN(C[C@H]2CC[C@H](C(=O)O)CC2)[C@H]2CCc3cc(Cl)ccc32)ccc1OCCN1C(=O)CCC1=O	94	96	8.02	0.069	37	–	–	–	–	–
COc1ccc(CN(C)C(C)c2ccc3c(c2)CCO3)cc1OCCN1C(=O)CCC1=O (stereo not given)	–	–	–	–	–	18	–	–	–	–
Cc1cc(CN(C[C@H]2CC[C@H](C(=O)O)CC2)C(C)c2ccc3c(c2)CCO3)ccc1OCCN1C(=O)CCC1=O (stereo not given in full)	70	87	2.22	–	99	–	4.1	78	–	–
COc1cc(CN(C[C@H]2CC[C@H](C(=O)O)CC2)C2CCc3cc(Cl)ccc32)ccc1OCCN1C(=O)CCC1=O (stereo not given in full)	66	78	8.98	–	0	–	–	63 to 64	24	52
CC(c1ccc2c(c1)CCO2)N(C)Cc1ccc2c(c1)OCCN2CCN1C(=O)CCC1=O (stereo not given)	–	–	–	–	–	7	–	–	–	–
Cc1cc(CN(C[C@H]2CC[C@H](C(=O)O)CC2)[C@@H](C)c2ccc(Cl)cc2)ccc1OCCN1C(=O)CCC1=O	73	87	19.5	0.138	97	–	93.5	–	–	71
COc1cc(CN(C)C(C)c2ccc3c(c2)CCO3)cc(OCCN2C(=O)CCC2=O)c1 (stereo not given)	–	–	–	–	–	4	–	–	–	–
COc1cc(CN(C[C@H]2CC[C@H](C(=O)O)CC2)[C@H]2CCc3cc(Cl)ccc32)ccc1OCCN1C(=O)CCC1=O	70	79	7.52	0.112	–	–	24	43	–	25
COc1cc(CN(C[C@H]2CC[C@H](C(=O)O)CC2)C(C)c2ccc3c(c2)CCO3)ccc1OCCN1C(=O)CSC1=O (stereo not given in full)	73	73	2.93	–	72	–	–	94	–	–
Cc1cc(CN(C[C@H]2CC[C@H](C(=O)O)CC2)[C@@H](C)c2ccc(Cl)cc2)ccc1OCCN1C(=O)CN(C)C1=O	63	100	15.7	0.234	–	–	63.3	–	99	–
COc1cc(CN(C[C@H]2CC[C@H](C(=O)O)CC2)[C@@H](C)c2ccc(Cl)cc2)ccc1OCCn1c(=O)ccn(C)c1=O	62	76	8.01	0.159	–	–	26.7	–	–	–
CC(c1ccc2c(c1)CCO2)N(C)Cc1ccc2c(c1)OC[C@H](CN1C(=O)CCC1=O)O2 (stereo not given in full)	–	–	–	–	–	36	–	–	–	–
CC(c1ccc2c(c1)CCO2)N(Cc1ccc(OCCN2C(=O)CCC2=O)c(Cl)c1)C[C@H]1CC[C@H](C(=O)O)CC1 (stereo not given in full)	56	92	3.95	–	98	–	–	–	–	–
COc1cc(CN(Cc2ccc(/C=C/C(=O)O)cc2)C(C)c2ccc3c(c2)CCO3)ccc1OCCN1C(=O)CCC1=O (stereo not given)	84	87	1.34	–	–	–	–	–	138	–
COc1cc(CN(C)C(C)c2ccc3c(c2)CCO3)cc(OCCCN2C(=O)CCC2=O)c1 (stereo not given)	–	–	–	–	–	15	–	–	–	–
COc1cc(CN(C)C(C)c2ccc3c(c2)CCO3)ccc1OCN1C(=O)CCC1=O (stereo not given)	–	–	–	–	–	8	–	–	–	–
COc1cc(CN(C[C@H]2CC[C@H](C(=O)O)CC2)C(C)c2ccc3c(c2)CCO3)ccc1OCCN1C(=O)CCC1=O (stereo not given in full)	98	92	0.98	–	54	–	17.3	–	–	–
COc1cc(CN(C[C@H]2CC[C@H](C(=O)O)CC2)[C@H]2CCc3c2ccc(Cl)c3F)ccc1OCCN1C(=O)CCC1=O	73	81	2.97	0.031	16	–	47	–	–	–
COc1cc(CN(CCCC(=O)O)C(C)c2ccc3c(c2)CCO3)ccc1OCCN1C(=O)CCC1=O (stereo not given)	100	95	–	–	–	–	2	–	210	–
COc1cc(CN(CCCC(=O)O)C(c2ccc3c(c2)CCO3)C2CCCC2)ccc1OCCN1C(=O)CCC1=O (stereo not given)	92	94	3.21	–	–	–	–	–	382	–
COc1cc(CN(C[C@H]2CC[C@H](C(=O)O)CC2)[C@@H](C)c2ccc(Cl)cc2)ccc1OCCN1C(=O)CCC1=O	91	91	5.28	–	–	–	13.3	74	–	–
COc1cc(CN(C)C(C)c2ccc3c(c2)CCO3)ccc1OCCCN1C(=O)CCC1=O (stereo not given)	–	–	–	–	–	39	–	–	–	–
COc1cc(CN(Cc2ccc(-c3nnn[nH]3)cc2)C(C)c2ccc3c(c2)CCO3)ccc1OCCN1C(=O)CCC1=O (stereo not given)	51	77	0.2	–	–	–	–	–	126	–
COc1cc(CN(C[C@H]2CC[C@H](C(=O)O)CC2)[C@H]2CCc3c2ccc(Cl)c3Cl)ccc1OCCN1C(=O)CCC1=O	75	81	5.7	0.083	0	–	–	–	–	–
COc1cc(CN(Cc2ccc(C(=O)O)cc2)C(C)c2ccc3c(c2)CCO3)ccc1OCCN1C(=O)CCC1=O (stereo not given)	61	63	–	–	–	–	9	–	120	–

From ChEMBL document CHEMBL3864163, “I. Discovery of a novel series of CXCR3 antagonists. Multiparametric optimization of N,N-disubstituted benzylamines” (Bioorg Med Chem Lett, 2016)
